Experimental data as given in ChEMBL document CHEMBL4715715, “Synthesis and biological evaluation of arylcinnamide linked combretastatin-A4 hybrids as tubulin polymerization inhibitors and apoptosis inducing agents” (Bioorg Med Chem Lett, 2016).

Columns and labels:
MCF7 [1] = test: Cell cycle arrest in human MCF7 cells assessed as accumulation at sub-G1 phase at 100 nM measured after 48 hrs by propidium iodide staining based flow cytometry (reference value: 2.4 %); format: functional
MCF7 [2] = test: Induction of apoptosis in human MCF7 cells assessed as late apoptotic cell population at 50 nM measured after 48 hrs by Annexin V-FITC/PI staining based flow cytometry (reference value: 1 %)
MCF7 [3] = test: Cell cycle arrest in human MCF7 cells assessed as accumulation at G0/G1 phase at 100 nM measured after 48 hrs by propidium iodide staining based flow cytometry (reference value: 85.3 %); format: functional
MCF7 [4] = test: Induction of apoptosis in human MCF7 cells assessed as live cells at 50 nM measured after 48 hrs by annexinV-FITC/propidium iodide staining based flow cytometry (reference value: 95 %)
MCF7 [5] = test: Induction of apoptosis in human MCF7 cells assessed as early apoptotic cells at 50 nM measured after 48 hrs by annexinV-FITC/propidium iodide staining based flow cytometry (reference value: 4.4 %); format: functional
Summary of the method: (§1)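 MCF-7 cells were treated at 50 and 100 nM for 48 h. Annexin V-FITC/PI dual staining was read by flow cytometry. Cells were quadrant-gated as UL, UR, LL and LR, with untreated control alongside.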

COLO 205 = test: Antiproliferative activity against human COLO 205 cells assessed as cell growth inhibition measured after 48 hrs by SRB assay; format: functional
Summary of the method: (§2)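 Sulforhodamine B (SRB) cell-staining assay across a panel of human cancer lines. Growth inhibition is reported as GI50.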

SK-OV-3 = test: Antiproliferative activity against human SK-OV-3 cells assessed as cell growth inhibition measured after 48 hrs by SRB assay; format: functional; summary of the method: as §2
DU-145 = test: Antiproliferative activity against human DU-145 cells assessed as cell growth inhibition measured after 48 hrs by SRB assay; format: functional; summary of the method: as §2
MCF7 [6] = test: Cell cycle arrest in human MCF7 cells assessed as accumulation at S phase at 100 nM measured after 48 hrs by propidium iodide staining based flow cytometry (reference value: 3.1 %); format: functional
K562 = test: Antiproliferative activity against human K562 cells assessed as cell growth inhibition measured after 48 hrs by SRB assay; format: functional; summary of the method: as §2
MCF7 [7] = test: Induction of apoptosis in human MCF7 cells assessed as late apoptotic cells at 50 nM measured after 48 hrs by annexinV-FITC/propidium iodide staining based flow cytometry (reference value: 0.6 %)
MCF7 [8] = test: Induction of apoptosis in human MCF7 cells assessed as activation of caspase 9 at 100 nM measured after 48 hrs by fluorescence assay relative to control; format: functional
Summary of the method: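 MCF-7 breast cancer cells treated at 100 nM for 48 h. Caspase-9 activity compared with untreated control. Mean ± SD of two experiments each run in triplicate.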

MCF7 [9] = test: Antiproliferative activity against human MCF7 cells assessed as cell growth inhibition measured after 48 hrs by SRB assay; format: functional; summary of the method: as §2
Sus scrofa = species on record: Sus scrofa; test: Inhibition of porcine brain tubulin polymerization at 3 uM measured after 1 hr in presence of GTP by fluorescence assay relative to control; format: tissue-based
Summary of the method: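 Tubulin polymerization was followed by fluorescence (excitation 360 nm, emission 420 nm) for 1 h at 37 °C. Compounds were at 3 μM final, with and without compound. Values are mean ± SD of two experiments done in triplicate.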

MCF7 [10] = test: Cell cycle arrest in human MCF7 cells assessed as accumulation at G0/G1 phase at 50 nM measured after 48 hrs by propidium iodide staining based flow cytometry (reference value: 85.3 %); format: functional
Summary of the method: (§3)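 MCF-7 cells were treated at 50 and 100 nM for 48 h. Cell-cycle phase distribution (sub-G1, G0/G1, S, G2/M %) was read by flow cytometry against untreated control.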

MCF7 [11] = test: Cell cycle arrest in human MCF7 cells assessed as accumulation at sub-G1 phase at 50 nM measured after 48 hrs by propidium iodide staining based flow cytometry (reference value: 2.4 %); format: functional; summary of the method: as §3
MCF7 [12] = test: Induction of apoptosis in human MCF7 cells assessed as late apoptotic cells at 100 nM measured after 48 hrs by annexinV-FITC/propidium iodide staining based flow cytometry (reference value: 0.6 %)
MCF7 [13] = test: Induction of apoptosis in human MCF7 cells assessed as early apoptotic cells at 100 nM measured after 48 hrs by annexinV-FITC/propidium iodide staining based flow cytometry (reference value: 4.4 %); format: functional
MCF7 [14] = test: Cell cycle arrest in human MCF7 cells assessed as accumulation at G2/M phase at 50 nM measured after 48 hrs by propidium iodide staining based flow cytometry (reference value: 8.44 %); format: functional; summary of the method: as §3
MCF7 [15] = test: Induction of apoptosis in human MCF7 cells assessed as necrotic cells at 100 nM measured after 48 hrs by annexinV-FITC/propidium iodide staining based flow cytometry (reference value: 0.1 %); format: functional
MCF7 [16] = test: Induction of apoptosis in human MCF7 cells assessed as late apoptotic cell population at 100 nM measured after 48 hrs by Annexin V-FITC/PI staining based flow cytometry (reference value: 1 %)
HeLa = test: Antiproliferative activity against human HeLa cells assessed as cell growth inhibition measured after 48 hrs by SRB assay; format: functional; summary of the method: as §2
MCF7 [17] = test: Induction of apoptosis in human MCF7 cells assessed as early apoptotic cell population at 100 nM measured after 48 hrs by Annexin V-FITC/PI staining based flow cytometry (reference value: 0.7 %)
HOP-62 = test: Antiproliferative activity against human HOP-62 cells assessed as cell growth inhibition measured after 48 hrs by SRB assay; format: functional; summary of the method: as §2
MCF7 [18] = test: Cell cycle arrest in human MCF7 cells assessed as accumulation at G2/M phase at 100 nM measured after 48 hrs by propidium iodide staining based flow cytometry (reference value: 8.44 %); format: functional
MCF7 [19] = test: Induction of apoptosis in human MCF7 cells assessed as live cells at 100 nM measured after 48 hrs by annexinV-FITC/propidium iodide staining based flow cytometry (reference value: 95 %)
MCF7 [20] = test: Induction of apoptosis in human MCF7 cells assessed as early apoptotic cell population at 50 nM measured after 48 hrs by Annexin V-FITC/PI staining based flow cytometry (reference value: 0.7 %)
MIA PaCa-2 = test: Antiproliferative activity against human MIA Paca-2 cells assessed as cell growth inhibition measured after 48 hrs by SRB assay; format: functional; summary of the method: as §2
[21] = Inhibition of porcine brain tubulin polymerization measured after 1 hr in presence of GTP by fluorescence assay; format: tissue-based, Sus scrofa
Summary of the method: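 Tubulin assembly followed by the rise in fluorescence (ex 360 nm, em 420 nm) over 1 h at 37 °C. Compounds tested at a final 3 μM with a reference control. IC50 defined as the concentration inhibiting 50% of tubulin assembly. Mean ± SD of two experiments in triplicate.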

MCF7 [22] = test: Induction of apoptosis in human MCF7 cells assessed as necrotic cells at 50 nM measured after 48 hrs by annexinV-FITC/propidium iodide staining based flow cytometry (reference value: 0.1 %); format: functional; summary of the method: as §1
MCF7 [23] = test: Cell cycle arrest in human MCF7 cells assessed as accumulation at S phase at 50 nM measured after 48 hrs by propidium iodide staining based flow cytometry (reference value: 3.1 %); format: functional; summary of the method: as §3

| SMILES | Activity (MCF7 [1]) [%] | Activity (MCF7 [2]) [%] | Activity (MCF7 [3]) [%] | live cells (MCF7 [4]) [%] | Activity (MCF7 [5]) [%] | GI50 (COLO 205) [nM] | GI50 (SK-OV-3) [nM] | GI50 (DU-145) [nM] | Activity (MCF7 [6]) [%] | GI50 (K562) [nM] | late apoptotic cells (MCF7 [7]) [%] | fold change (FC) (MCF7 [8]) | GI50 (MCF7 [9]) [nM] | inhibition (Sus scrofa) [%] | Activity (MCF7 [10]) [%] | Activity (MCF7 [11]) [%] | late apoptotic cells (MCF7 [12]) [%] | Activity (MCF7 [13]) [%] | Activity (MCF7 [14]) [%] | Activity (MCF7 [15]) [%] | further results |
| --- | --- | --- | --- | --- | --- | --- | --- | --- | --- | --- | --- | --- | --- | --- | --- | --- | --- | --- | --- | --- | --- |
| COc1ccc(/C=C\c2cc(OC)c(OC)c(OC)c2)c(NC(=O)/C=C/c2ccc(F)c(F)c2)c1O | 3.07 | 22.8 | 27.47 | 86.4 | 10.5 | 74900 | 29800 | 45 | 0.52 | 99 | 2 | 2 | 31 | 73.7 | 70.02 | 2.99 | 4.7 | 31.4 | 23.58 | 0.7 | Activity (MCF7 [16]): 26%; GI50 (HeLa): 29200 nM; Activity (MCF7 [17]): 6.2%; GI50 (HOP-62): 43600 nM; Activity (MCF7 [18]): 66.13%; live cells (MCF7 [19]): 63.1%; Activity (MCF7 [20]): 6.5%; GI50 (MIA PaCa-2): 74000 nM; IC50 [21]: 1050 nM; Activity (MCF7 [22]): 1.1%; Activity (MCF7 [23]): 1.46% |
| COc1ccc(/C=C/C(=O)Nc2c(/C=C\c3cc(OC)c(OC)c(OC)c3)ccc(OC)c2O)cc1OC | 3.65 | 12 | 28.16 | 89 | 8.4 | 99 | 99 | 60 | 0.35 | 94 | 1.8 | 2 | 56 | 69.2 | 78.55 | 2.56 | 2.3 | 14.8 | 15.25 | 0.7 | Activity (MCF7 [16]): 22.5%; GI50 (HeLa): 7500 nM; Activity (MCF7 [17]): 7.2%; GI50 (HOP-62): 90 nM; Activity (MCF7 [18]): 64.29%; live cells (MCF7 [19]): 82.2%; Activity (MCF7 [20]): 0.8%; GI50 (MIA PaCa-2): 29900 nM; IC50 [21]: 1970 nM; Activity (MCF7 [22]): 0.9%; Activity (MCF7 [23]): 2.86% |
